Here are results for five compounds from ChEMBL document CHEMBL1147111, “In vitro and in vivo activities of synthetic trioxolanes against major human schistosome species” (Antimicrob Agents Chemother, 2007).

Calls of active or inactive are those of the source. The rule behind the calls is not given here.

The test system of data set [1] is Schistosoma mansoni. As to the kind of experiment: Antischistosomal activity against NMRI mouse juvenile Schistosoma mansoni infection model assessed as number of cured mouse at 200 mg/kg, po after 28 days. Type of data set: functional, organism-based. The arrangement: dose 200 mg/kg. In outline:
(§1)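 Juvenile-infection model: mice carrying Liberian-strain S. mansoni got one oral dose at day 21 postinfection, as a suspension in 7% Tween 80/3% ethanol. There were 3–5 per group, plus untreated controls. Necropsy by exsanguination followed 28 days after treatment. Liver and mesenteric-vein worms were collected, sexed and counted. Total and female burden reductions were calculated versus controls, with Kruskal-Wallis testing.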

In data set [2] the test system is Schistosoma mansoni. Briefly: Antischistosomal activity against NMRI mouse juvenile Schistosoma mansoni infection model assessed as reduction of female worm burden at 200 mg/kg, po after 28 days. The arrangement: scale not given: the % may be the effect or the level left. It is filed as functional. In outline:
as §1

Data set [3] relates to Schistosoma mansoni. As to the kind of experiment: Antischistosomal activity against NMRI mouse adult Schistosoma mansoni infection model assessed as reduction of female worm burden at 400 mg/kg, po after 28 days. Type of data set: functional. Set-up: scale not given: the % may be the effect or the level left. The method in brief:
(§2)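 Mice with a Liberian-strain S. mansoni infection were dosed at 49 days postinfection with a single oral dose of compound suspended in 7% Tween 80/3% ethanol. Groups held 3–5 animals, with untreated controls. At 28 days posttreatment, animals were killed by bleeding. Worms in liver and mesenteric veins were removed, sexed and counted. Reductions were calculated against controls and tested by Kruskal-Wallis.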

The test system of data set [4] is Schistosoma mansoni. Briefly: Antischistosomal activity against NMRI mouse adult Schistosoma mansoni infection model assessed as reduction of total worm burden at 400 mg/kg, po after 28 days. Type of data set: functional. Set-up: scale not given: the % may be the effect or the level left. In outline:
as §2

Data set [5] deals with Schistosoma mansoni. As to the kind of experiment: Antischistosomal activity against NMRI mouse juvenile Schistosoma mansoni infection model assessed as reduction of total worm burden at 200 mg/kg, po after 28 days. Type of data set: functional. Set-up: scale not given: the % may be the effect or the level left. In outline:
as §1

Data set [6] deals with Schistosoma mansoni. Briefly: Antischistosomal activity against NMRI mouse adult Schistosoma mansoni infection model assessed as number of cured mouse at 400 mg/kg, po after 28 days. Set-up: dose 400 mg/kg. It is filed as functional, organism-based. The method in brief:
as §2

Data set [7] relates to Schistosoma mansoni. Briefly: Tegumental alteration in Schistosoma mansoni at 20 ug/ml after 72 hrs. It is filed as functional, organism-based. In outline: (§3)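 Adult S. mansoni (Liberian strain, 49-day-old) were held two males and two females per well, in duplicate, in Hanks' balanced salt solution with 20% calf serum, 300 IU/ml penicillin and 300 μg/ml streptomycin. Drug was given at 20 μg/ml final from a 1 mg/ml stock in 60% DMSO; solvent control was 1.2% DMSO. Incubation was at 37°C in 5% CO2. Worms were scored under a dissecting microscope at 24, 48 and 72 h for death, motor activity and tegument.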

The subject of a further data set is Mus musculus. Briefly: Toxicity in NMRI mouse with adult Schistosoma mansoni infection at 400 mg/kg, po after 48 to 96 hrs. The settings on record: in vivo. Type of data set: organism-based. The arrangement: dose 400 mg/kg, route oral. In outline: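 Mice carrying a 49-day S. mansoni (Liberian strain) infection were given a single oral 400 mg/kg dose as a suspension in 7% Tween 80/3% ethanol. Deaths occurring 48–96 h after treatment were recorded.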

The test system of data set [8] is Schistosoma mansoni. Briefly: Reduction of motor activity of Schistosoma mansoni at 20 ug/ml after 72 hrs. It is filed as functional, organism-based. In outline: as §3
In data set [9] the test system is Schistosoma mansoni. Briefly: Antischistosomal activity against Schistosoma mansoni assessed as worm death at 20 ug/ml after 72 hrs. Type of data set: functional, organism-based. In outline: as §3
The test system of data set [10] is Schistosoma mansoni. Briefly: Antischistosomal activity against Schistosoma mansoni assessed as worm death at 20 ug/ml after 24 hrs. Type of data set: functional, organism-based. The method in brief: as §3

On to `C1CCC2(CC1)OOC1(O2)C2CC3CC(C2)CC1C3` (stereo not given), for which the result in the data set with Schistosoma mansoni [1] and in the data set with Schistosoma mansoni [6] was inactive. In addition, the Activity with Schistosoma mansoni [2] is recorded as 79.2%; in the data set on Schistosoma mansoni [3], 29.3%; in the data set on Schistosoma mansoni [4] it was 29.1%; in the data set on Schistosoma mansoni [5], 82%.
As to `C1CCC2(CC1)COC1(OO2)C2CC3CC(C2)CC1C3` (stereo not given), the result in the data set with Schistosoma mansoni [1] was inactive. In addition, the Activity in the data set on Schistosoma mansoni [2] is on record as 3.9%; with Schistosoma mansoni [5], 5.4%.
In the same order, the values of `C1CCC2(CC1)COC1(O2)C2CC3CC(C2)CC1C3` (stereo not given) are “inactive”, 0% and 0%.
As to `C1CCC2(CC1)OCC1(O2)C2CC3CC(C2)CC1C3` (stereo not given), the outcome with Schistosoma mansoni [1] was inactive. In addition, the Activity stood at 4.8% with Schistosoma mansoni [2] and 2% with Schistosoma mansoni [5].
Consider `NC[C@H]1CC[C@]2(CC1)OOC1(O2)C2CC3CC(C2)CC1C3` (stereo not given in full), for which the result with Schistosoma mansoni [1], in the data set with Schistosoma mansoni [8] and with Schistosoma mansoni [10] was inactive. The Activity with Schistosoma mansoni [2] is on record as 83.7%; with Mus musculus it was “Toxic”; in the data set on Schistosoma mansoni [3] it was 25%; in the data set with Schistosoma mansoni [4], 16.6%; in the data set on Schistosoma mansoni [5], 85%. Besides, the result in the data set on Schistosoma mansoni [7] and in the data set on Schistosoma mansoni [9] was Active.
